{
  "source": "ChEMBL document CHEMBL1127739",
  "about": "“Newly discovered stereochemical requirements in the side-chain conformation of delta opioid agonists for recognizing opioid delta receptors” (J Med Chem, 1994)",
  "key": {"[1]": {"target": "Opioid receptors; mu & delta (Homo sapiens) (UniProt P41143+P35372)", "sequence (P35372 whole entry, looked up)": "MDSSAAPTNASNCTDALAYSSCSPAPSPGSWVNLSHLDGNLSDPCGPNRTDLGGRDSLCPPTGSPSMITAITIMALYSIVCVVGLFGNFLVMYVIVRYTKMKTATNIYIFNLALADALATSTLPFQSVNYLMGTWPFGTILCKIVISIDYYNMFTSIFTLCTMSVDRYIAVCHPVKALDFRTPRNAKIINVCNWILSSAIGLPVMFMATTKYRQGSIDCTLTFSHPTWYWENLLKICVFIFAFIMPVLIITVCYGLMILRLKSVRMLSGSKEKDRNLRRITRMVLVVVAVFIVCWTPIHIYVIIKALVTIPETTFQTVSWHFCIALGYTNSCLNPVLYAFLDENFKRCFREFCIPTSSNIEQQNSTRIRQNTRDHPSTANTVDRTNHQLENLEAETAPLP", "sequence (P41143 whole entry, looked up)": "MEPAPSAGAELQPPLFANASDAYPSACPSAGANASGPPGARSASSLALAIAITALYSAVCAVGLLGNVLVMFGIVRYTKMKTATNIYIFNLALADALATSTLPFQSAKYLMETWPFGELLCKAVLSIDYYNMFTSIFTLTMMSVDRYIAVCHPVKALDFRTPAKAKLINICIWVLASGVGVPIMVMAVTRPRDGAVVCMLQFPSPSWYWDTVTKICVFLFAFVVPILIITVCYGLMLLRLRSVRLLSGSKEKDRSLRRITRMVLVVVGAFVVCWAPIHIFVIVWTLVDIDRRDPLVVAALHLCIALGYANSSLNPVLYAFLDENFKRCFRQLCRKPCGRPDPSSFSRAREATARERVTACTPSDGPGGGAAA", "test": "Selectivity is the ratio between EC50 values GPI(mu) and MVD(delta)", "type": "protein assay", "outline": "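Electrically stimulated MVD (male ICR mice, 25–30 g) and GPI longitudinal muscle-myenteric plexus (male Hartley guinea pigs, 150–400 g) in 37 °C oxygenated Krebs, magnesium-free for MVD. Tension 1 g (MVD 0.5 g); stimulation 0.1 Hz, 0.4-ms pulses (MVD 2.0 ms), supramaximal voltage. Agonist applied 3 min; percent inhibition of contraction height.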"}, "Mu-type opioid receptor": {"target": "Mu-type opioid receptor (Cavia porcellus, UniProt P97266)", "sequence (P97266 whole entry)": "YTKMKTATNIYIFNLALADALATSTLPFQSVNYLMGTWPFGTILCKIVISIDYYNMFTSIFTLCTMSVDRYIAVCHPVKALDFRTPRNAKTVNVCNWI", "test": "Effective concentration was measured towards mu opioid receptor using guinea pig ileum (GPI, mu) bioassay in vitro", "type": "tissue-based", "outline": "(§1)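 Electrically stimulated MVD (male ICR mice, 25–30 g) and GPI longitudinal muscle-myenteric plexus (male Hartley guinea pigs, 150–400 g) in 37 °C oxygenated Krebs, magnesium-free for MVD. Tension 1 g (MVD 0.5 g); stimulation 0.1 Hz, 0.4-ms pulses (MVD 2.0 ms), supramaximal voltage.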"}, "[2]": {"target": "Delta-type opioid receptor (Mus musculus, UniProt P32300)", "sequence (P32300 whole entry)": "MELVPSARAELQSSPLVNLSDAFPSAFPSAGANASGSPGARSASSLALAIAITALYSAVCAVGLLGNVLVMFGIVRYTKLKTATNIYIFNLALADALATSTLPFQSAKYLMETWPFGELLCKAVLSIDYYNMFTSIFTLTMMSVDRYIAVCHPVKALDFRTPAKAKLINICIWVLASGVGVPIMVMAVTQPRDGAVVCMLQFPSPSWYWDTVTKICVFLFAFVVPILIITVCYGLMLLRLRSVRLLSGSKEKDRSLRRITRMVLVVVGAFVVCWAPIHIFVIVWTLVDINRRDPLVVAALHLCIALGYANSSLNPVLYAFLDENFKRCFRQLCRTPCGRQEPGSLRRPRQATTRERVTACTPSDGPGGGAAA", "test": "Effective concentration was measured towards delta opioid receptor using mouse vas deferens(MVD, delta) bioassay in vitro", "outline": "as §1"}, "[3]": {"test": "Selectivity is the ratio between IC50 values of [3H]CTOP and [3H][p-Cl-phe4]-DPDPE", "outline": "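Brain membranes were homogenised in 50 mM Tris-HCl pH 7.4, pelleted at 48000g, and preincubated at 25 °C for 30 min to strip endogenous peptides. Buffer contained BSA, bestatin, bacitracin, captopril and toluenesulfonyl fluoride. δ radioligand was [3H][D-Pen2,p-Cl-Phe4,D-Pen5]enkephalin 0.75 nM; μ was [3H]CTOP 0.5 nM. Ten concentrations over 800-fold, in duplicate. Nonspecific binding used 10 μM naltrexone. Incubated 25 °C for 3 h, then filtered and counted.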"}},
  "data": [
    {"smiles": "Cc1cc(O)cc(C)c1[C@H](C)[C@H](N)C(=O)N[C@H](C)C(=O)N[C@@H](Cc1ccccc1)C(=O)N[C@@H](CC(=O)O)C(=O)N[C@H](C(=O)N[C@H](C(=O)NCC(N)=O)C(C)C)C(C)C", "values": [
      {"measurement": "Selectivity", "setting": "[1]", "result": 5820},
      {"measurement": "EC50", "setting": "Mu-type opioid receptor", "result": 3840, "unit": "nM"},
      {"measurement": "EC50", "setting": "[2]", "result": 0.66, "unit": "nM"},
      {"measurement": "Selectivity", "setting": "[3]", "result": 5740}
    ]},
    {"smiles": "Cc1cc(O)cc(C)c1[C@H](C)[C@H](N)C(=O)N[C@H]1C(=O)NCC(=O)N[C@@H](Cc2ccccc2)C(=O)N[C@@H](C(=O)O)C(C)(C)SSC1(C)C", "values": [
      {"measurement": "Selectivity", "setting": "[1]", "result": 1.74},
      {"measurement": "EC50", "setting": "Mu-type opioid receptor", "result": 293, "unit": "nM"},
      {"measurement": "EC50", "setting": "[2]", "result": 168, "unit": "nM"},
      {"measurement": "Selectivity", "setting": "[3]", "result": 3.4}
    ]}
  ]
}
